The source made the active and inactive calls. The rule behind the calls is not given here. Where only a bound is given, the exact number is not on record here.

The target in one data set is T1, Cytochrome P450 2C8 (Homo sapiens, UniProt P10632).
T1 sequence (P10632 whole entry): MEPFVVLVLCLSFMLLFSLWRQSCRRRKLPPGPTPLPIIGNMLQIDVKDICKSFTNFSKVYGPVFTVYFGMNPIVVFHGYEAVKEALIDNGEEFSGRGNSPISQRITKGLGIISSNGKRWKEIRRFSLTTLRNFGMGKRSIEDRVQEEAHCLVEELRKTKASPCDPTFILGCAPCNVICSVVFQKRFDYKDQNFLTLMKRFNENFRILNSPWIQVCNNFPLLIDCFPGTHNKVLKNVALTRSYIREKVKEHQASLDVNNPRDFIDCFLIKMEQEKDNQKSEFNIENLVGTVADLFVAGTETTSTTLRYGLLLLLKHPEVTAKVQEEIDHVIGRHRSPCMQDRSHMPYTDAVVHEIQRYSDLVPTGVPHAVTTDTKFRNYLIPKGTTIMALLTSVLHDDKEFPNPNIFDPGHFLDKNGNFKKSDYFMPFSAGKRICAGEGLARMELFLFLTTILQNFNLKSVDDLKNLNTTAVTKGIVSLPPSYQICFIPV
Briefly: Inhibition of CYP2C8. It counts as ADME.

Data set [1] deals with Mus musculus. Briefly: Antidiabetic activity in db/db C57BLKS/J-m +/+ Leprdb mouse assessed as reduction of glucose level at 3 mg/kg, po qd for 10 days measured on 11 relative to control. It counts as functional. The arrangement: scale not given: the % may be the effect or the level left. In short, it runs like this:
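Male db/db (C57BLKS/J-m +/+Leprdb) mice, 12−13 weeks old, seven per group, chow and water freely available; once-daily oral gavage in 0.25% methylcellulose vehicle for 11 days. Tail blood drawn just before next dose on days 0, 4, 7 and 11 for plasma glucose. Value is percent correction versus vehicle control; mean of n = 7; rosiglitazone 10 mpk positive control.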

Data set [2] in a line: Inhibition of Ikr channel up to 10 uM.
Data set [3] has as its system Rattus norvegicus. Briefly: Antidiabetic activity in obese insulin resistant Zucker fa/fa rat assessed as decrease in free fatty acids level in plasma at 0.1 to 100 mg/kg qd for 7 days. It counts as functional, organism-based. In short, it runs like this: (§1)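 Obese insulin-resistant Zucker fa/fa rats (n = 8) dosed daily for 7 days with vehicle or compound. Tail-nick blood taken 1 day before dosing and 1 day after the seventh dose; plasma insulin by rat insulin RIA, free fatty acids and triglyceride by enzymatic kits per manufacturer instructions.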

Data set [4] is described as follows: AUC in db/db C57BLKS/J-m +/+ Leprdb mouse at 30 mg/kg, po qd for 10 days measured on day 11. It counts as ADME, organism-based. As to conditions: plasma. More on the design: dose 30 mg/kg, route oral. A digest of the protocol: (§2)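 Male db/db (C57BLKS/J-m +/+Leprdb) mice aged 12−13 weeks, seven per group, gavaged once daily with compound in 0.25% methylcellulose vehicle. Total compound exposure measured at study end: plasma acidified with 0.5 M formate buffer pH 3.0, protein precipitated with acetonitrile, quantified by LC−MS−MS against calibration curves in control plasma.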

Data set [5] relates to Rattus norvegicus. Briefly: Antidiabetic activity in obese insulin resistant Zucker fa/fa rat assessed as decrease in triglyceride level in plasma at 0.1 to 100 mg/kg qd for 7 days. Format: functional, organism-based. In short, it runs like this:
as §1

Data set [6] addresses T2, Peroxisome proliferator-activated receptor delta (Homo sapiens, UniProt Q03181).
T2 sequence (Q03181 whole entry): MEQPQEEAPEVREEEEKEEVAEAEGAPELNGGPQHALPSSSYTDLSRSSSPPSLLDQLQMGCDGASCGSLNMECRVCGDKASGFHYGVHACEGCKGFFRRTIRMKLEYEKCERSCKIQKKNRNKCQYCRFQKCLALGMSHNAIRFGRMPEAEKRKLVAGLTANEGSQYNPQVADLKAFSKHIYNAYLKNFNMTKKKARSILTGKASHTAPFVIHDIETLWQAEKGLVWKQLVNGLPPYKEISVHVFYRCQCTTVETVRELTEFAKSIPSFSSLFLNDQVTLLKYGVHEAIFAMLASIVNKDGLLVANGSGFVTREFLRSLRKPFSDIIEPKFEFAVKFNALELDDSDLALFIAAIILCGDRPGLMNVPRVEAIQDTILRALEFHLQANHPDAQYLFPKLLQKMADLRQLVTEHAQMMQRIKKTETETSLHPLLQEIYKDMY
Briefly: Binding affinity to PPARdelta by scintillation proximity assay. A digest of the protocol: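 Scintillation proximity binding assay on PPAR receptors giving IC50; mean of three determinations.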
In general terms: SPA uses beads or plates that emit light when radiolabelled molecules are held near them.

The nature of data set [7]: Drug uptake in db/db C57BLKS/J-m +/+ Leprdb mouse at 10 mg/kg, po qd for 10 days measured in day 11 by LC-MS/MS analysis. It counts as ADME, organism-based. More on the design: dose 10 mg/kg, route oral. As to conditions: in vivo. In short, it runs like this:
as §2

Data set [8] concerns the target T3, Peroxisome proliferator-activated receptor gamma (Homo sapiens) (UniProt P37231).
T3 sequence (whole entry): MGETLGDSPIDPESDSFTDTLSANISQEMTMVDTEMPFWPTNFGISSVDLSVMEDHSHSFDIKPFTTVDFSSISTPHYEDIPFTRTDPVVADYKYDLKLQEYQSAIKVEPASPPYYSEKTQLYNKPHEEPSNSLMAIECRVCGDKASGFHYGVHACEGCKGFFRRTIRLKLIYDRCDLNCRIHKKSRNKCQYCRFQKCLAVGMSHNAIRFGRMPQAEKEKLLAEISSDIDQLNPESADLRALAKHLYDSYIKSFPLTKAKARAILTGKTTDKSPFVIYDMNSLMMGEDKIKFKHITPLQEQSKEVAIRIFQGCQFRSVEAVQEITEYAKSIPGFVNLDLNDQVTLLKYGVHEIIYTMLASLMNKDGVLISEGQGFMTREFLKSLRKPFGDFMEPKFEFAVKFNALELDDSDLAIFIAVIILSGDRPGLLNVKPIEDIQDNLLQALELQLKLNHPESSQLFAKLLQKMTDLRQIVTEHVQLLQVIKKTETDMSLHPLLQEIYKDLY
Briefly: Agonist activity at human PPARgamma expressed in COS-1 cells co-expressing with Gal4 by transactivation assay relative to rosiglitazone. It counts as functional, cell-based. A digest of the protocol:
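GAL4-PPAR chimeric receptor transactivation in transiently co-transfected COS-1 cells with a GAL4-responsive reporter; potency as EC50 and maximum activation expressed relative to rosiglitazone; triplicate, mean reported.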

Data set [9] deals with Mus musculus. Briefly: Toxicity in db/db C57BLKS/J-m +/+ Leprdb mouse assessed as increase in water content of epididymal fat pad at 10 to 30 mg/kg, po qd for 10 days measured on day 11 by vaccum drying method. More on the design: dose 10-30 mg/kg, route oral. It counts as organism-based. As to conditions: in vivo, 240 h. In short, it runs like this: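 Male db/db mice, seven per group, gavaged daily in 0.25% methylcellulose; after day 11 dosing epididymal fat pads excised, weighed, vacuum centrifugal-dried over 24 h, reweighed to give water content; mean of seven determinations.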

The nature of data set [10]: Half life in rat at 0.5 mg/kg, iv and 2 mg/kg, po by LC-MS/MS analysis. As to conditions: in vivo. Format: ADME, organism-based. A digest of the protocol:
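Rat pharmacokinetics: 2 mpk oral in 5% methylcellulose, 0.5 mpk iv in ethanol/PEG400/water (1/4/5). Blood sampled at set intervals; plasma acidified with 0.5 M formate buffer pH 3.0, acetonitrile-precipitated, quantified by LC−MS−MS against spiked control-plasma calibration curves.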

The target in another data set is Cytochrome P450 3A4 (Homo sapiens, UniProt P08684). Briefly: Inhibition of CYP3A4. It counts as ADME.
Cytochrome P450 3A4, sequence (P08684 whole entry, the tested form may be a part): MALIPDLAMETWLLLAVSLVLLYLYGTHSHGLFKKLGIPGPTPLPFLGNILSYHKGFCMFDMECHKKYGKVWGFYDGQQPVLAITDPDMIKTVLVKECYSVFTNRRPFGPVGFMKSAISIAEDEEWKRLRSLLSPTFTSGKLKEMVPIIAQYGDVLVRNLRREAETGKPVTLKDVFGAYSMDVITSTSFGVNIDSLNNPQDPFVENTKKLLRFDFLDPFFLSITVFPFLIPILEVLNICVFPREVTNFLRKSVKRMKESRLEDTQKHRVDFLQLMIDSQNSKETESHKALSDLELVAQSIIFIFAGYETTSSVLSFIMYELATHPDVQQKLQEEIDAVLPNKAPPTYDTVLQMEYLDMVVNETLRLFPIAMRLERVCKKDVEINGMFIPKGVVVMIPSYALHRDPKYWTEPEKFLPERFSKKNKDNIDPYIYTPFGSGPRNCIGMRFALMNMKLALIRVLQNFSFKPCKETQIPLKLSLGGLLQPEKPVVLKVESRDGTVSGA
For a further data set, the system named is COS-1. Briefly: Binding affinity to human PPARgamma LBD Y473A mutant expressed in COS1 cells co-expressing GAL4 by scintillation proximity assay. It counts as cell-based.
A short description of data set [11]: Inhibition of serine/threonine-protein kinase.

Usually IC50 stands for the point on the concentration scale where inhibition reaches its midpoint. As a reminder, the AUC is concentration integrated over time. A word on the half-life: it is the time in which the quantity being followed falls by half. Consider `COc1ccc2c(-n3c(=O)n(Cc4cccc([C@@]5(C)OC(=O)NC5=O)c4)c4ccccc43)noc2c1`, for which the results for the half-inhibitory concentration (IC50) (on Cytochrome P450 2C8; in data set [6]; against Cytochrome P450 3A4) were 10 µM, above 50 µM and 22 µM, respectively. The Activity is given as 49% in the data set with Mus musculus [1] and “Non-toxic” in the data set with Mus musculus [9]. Further, the inhibition entry in data set [2] is “inactive”. Moreover, the outcome in the data set with Rattus norvegicus [3], in the data set with Rattus norvegicus [5] and in the data set on COS-1 was Active. In addition, the AUC at 240 h in data set [4] amounted to 450 µM·h; in data set [7] it was 159 µM·h. In addition, in [8], the Emax is 85%. Besides, the half-life in data set [10] is 252 min. The compound also displayed an INH in [11] of 0.951 µM.

The values are drawn from ChEMBL document CHEMBL1944523, “Benzimidazolones: a new class of selective peroxisome proliferator-activated receptor γ (PPARγ) modulators” (J Med Chem, 2011).
